Test results taken from ChEMBL document CHEMBL1135587, “Discovery and structure-activity relationship of N-(ureidoalkyl)-benzyl-piperidines as potent small molecule CC chemokine receptor-3 (CCR3) antagonists” (J Med Chem, 2002).

Assays:
[1] = molecular target: T1, C-C chemokine receptor type 3 (Homo sapiens, UniProt P51677); assay: Inhibitory activity against recombinant human Chemokine receptor type 3 (CCR3) expressed in chinese hamster ovary cells; assay type: cell-based, CHO
T1 sequence (P51677 whole entry): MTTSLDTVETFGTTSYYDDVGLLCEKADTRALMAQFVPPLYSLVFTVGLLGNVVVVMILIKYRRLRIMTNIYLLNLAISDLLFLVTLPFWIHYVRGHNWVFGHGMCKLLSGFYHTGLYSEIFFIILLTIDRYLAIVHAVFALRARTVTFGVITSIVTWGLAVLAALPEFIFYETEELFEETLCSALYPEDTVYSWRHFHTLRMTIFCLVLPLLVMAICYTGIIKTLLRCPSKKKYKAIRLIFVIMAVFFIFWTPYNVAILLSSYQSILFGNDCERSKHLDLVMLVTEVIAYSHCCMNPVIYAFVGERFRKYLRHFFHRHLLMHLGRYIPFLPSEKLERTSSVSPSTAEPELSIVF
Procedure, shortened: (§1)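 CHO cells transfected with human CCR3, 5×10^5 per well, incubated 30 min at room temperature with 150 pM (final) 125I-labeled human eotaxin and compound. Binding buffer: RPMI 1640 with 0.5% BSA, 20 mM HEPES, 5 mM MgCl2. Filtration on protamine-treated filter plates, washed with binding buffer plus 0.5 M NaCl, filter counted. Nonspecific binding defined with 100 nM eotaxin. Percent inhibition taken against compound-free total binding. IC50 values are the mean of usually three determinations.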

[2] = The compound was evaluated for its eotaxin-induced chemotaxis; assay type: functional, Homo sapiens
Procedure, shortened: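 Freshly isolated human eosinophils at 1×10^6 cells/mL in RPMI 1640/0.1% BSA; cells and 20 nM human eotaxin each mixed 1:1 with compound-containing medium. Eotaxin/compound in the lower well, cells/compound above, across a 5 μm PVP-free polycarbonate filter, 45 min at 37 °C. Filter wiped, dried and Wright Giemsa-stained; migrated cells counted by microscopy.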

[3] = molecular target: T2, C-C chemokine receptor type 3 (Homo sapiens) (UniProt P51677); assay: Evaluated for its inhibitory activity against human Chemokine receptor type 3 expressed in chinese hamster ovary cells at 5 uM; assay type: cell-based; conditions: CHO; procedure, shortened: as §1
T2 sequence (whole entry): T1 sequence (P51677 whole entry)

[4] = molecular target: T2, C-C chemokine receptor type 3 (Homo sapiens); assay: Evaluated for % inhibitory activity against human Chemokine receptor type 3 expressed in chinese hamster ovary cells; assay type: cell-based; conditions: CHO; concentration not given here; procedure, shortened: as §1
[5] = molecular target: T2, C-C chemokine receptor type 3 (Homo sapiens); assay: Evaluated for its % inhibitory activity against human Chemokine receptor type 3 expressed in chinese hamster ovary cells; assay type: cell-based; conditions: CHO; concentration not given here; procedure, shortened: as §1
[6] = molecular target: T2, C-C chemokine receptor type 3 (Homo sapiens); assay: Evaluated for its inhibitory activity against human Chemokine receptor type 3 expressed in chinese hamster ovary cells at 10 uM; assay type: cell-based; conditions: CHO; procedure, shortened: as §1
[7] = The compound was evaluated for its intracellular calcium mobilization; assay type: functional, cell-based; conditions: Homo sapiens
Procedure, shortened: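 Freshly isolated human eosinophils loaded with 5 μM fluo-3 for 60 min at 37 °C, washed, then plated at 2×10^5/well in phenol red-free binding buffer. Compound or buffer added for 5 min, then eotaxin to 10 nM final, read on FLIPR. Base-to-peak fluorescence shift measured in duplicate; inhibition at graded concentrations expressed as percent of the compound-free eotaxin control to give IC50.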

[8] = molecular target: T3, C-C chemokine receptor type 1 (Homo sapiens, UniProt P32246); assay: Inhibitory activity against human Chemokine receptor type 1 expressed in chinese hamster ovary cells; assay type: cell-based, CHO
T3 sequence (P32246 whole entry): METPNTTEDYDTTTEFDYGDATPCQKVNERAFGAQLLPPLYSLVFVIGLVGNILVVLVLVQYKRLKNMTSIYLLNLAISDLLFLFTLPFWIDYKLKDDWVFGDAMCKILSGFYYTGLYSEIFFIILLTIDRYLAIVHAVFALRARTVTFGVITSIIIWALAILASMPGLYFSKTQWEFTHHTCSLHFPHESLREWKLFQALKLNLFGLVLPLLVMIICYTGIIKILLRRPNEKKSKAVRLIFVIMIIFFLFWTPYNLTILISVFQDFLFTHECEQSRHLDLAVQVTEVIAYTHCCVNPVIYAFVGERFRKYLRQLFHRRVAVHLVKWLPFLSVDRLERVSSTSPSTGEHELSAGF

[9] = molecular target: T2, C-C chemokine receptor type 3 (Homo sapiens); assay: Evaluated for its inhibitory activity against Chemokine receptor type 3 at 5 uM; procedure, shortened: as §1
[10] = molecular target: T2, C-C chemokine receptor type 3 (Homo sapiens); assay: Evaluated for its % inhibitory activity against Chemokine receptor type 3 at 5 uM; procedure, shortened: as §1

| Structure (SMILES) | IC50 [1] | IC50 [8] | further results |
| --- | --- | --- | --- |
| CC(=O)c1cccc(NC(=O)Nc2ccccc2CCN2CCC(Cc3ccc(F)cc3)CC2)c1 | 0.0026 µM |  | IC50 [2]: 0.071 µM |
| O=C(Nc1ccccc1)Nc1cccc(C(O)CN2CCC(Cc3ccccc3)CC2)c1 (centres undefined) |  |  | inhibition [3]: 71% |
| COc1ccc(NC(=O)Nc2ccc(CN3CCC(Cc4ccccc4)CC3)cc2)cc1 |  |  | inhibition [4]: 48% |
| COC(=O)c1ccc(CN2CCC(Cc3ccccc3)CC2)c(NC(=O)Nc2cccc(C#N)c2)c1 |  |  | inhibition [5]: 72% |
| O=C(Nc1cc(F)ccc1F)Nc1ccccc1CN1CCN(Cc2ccccc2)CC1 |  |  | inhibition [3]: 28% |
| OC1(c2ccc(Cl)cc2)CCN(CCc2ccccc2)CC1 |  |  | inhibition [6]: 19% |
| CNC(=O)c1cccc(NC(=O)Nc2cccc(C(C)=O)c2)c1CN1CCC(Cc2ccc(F)cc2)CC1 | 0.001 µM |  | IC50 [2]: 0.03 µM; IC50 [7]: 0.0014 µM |
| O=C(Nc1cc(F)ccc1F)Nc1ccccc1N1CCC(Cc2ccccc2)CC1 |  |  | inhibition [3]: 9% |
| COc1cccc(NC(=O)Nc2ccccc2CN2CCC(Cc3ccccc3)CC2)c1 | 0.6 µM | > 10 µM |  |
| O=C(NCCc1ccc(F)cc1)NCC(CCCN1CCC(O)(c2ccc(Cl)cc2)CC1)(c1ccccc1)c1ccccc1 | 2.2 µM | 0.295 µM |  |
| O=C(NCCN1CCCCC1)NCC(CCCN1CCC(O)(c2ccc(Cl)cc2)CC1)(c1ccccc1)c1ccccc1 | 2.2 µM | 0.36 µM |  |
| N#CC(CCCN1CCC(O)(c2ccc(Cl)cc2)CC1)(c1ccccc1)c1ccccc1 [BERLEX COMPOUND] | 9 µM | 0.63 µM |  |
| CC(=O)c1cccc(NC(=O)Nc2ccc(C(N)=O)cc2CN2CCC(Cc3ccc(F)cc3)CC2)c1 | 0.003 µM |  | IC50 [7]: 0.0095 µM |
| O=C(Nc1ccccc1)Nc1ccccc1/C(CN1CCC(Cc2ccccc2)CC1)=N\O |  |  | inhibition [9]: 59% |
| O=C(Nc1ccccc1)Nc1ccccc1CN1CCC(Cc2ccccc2)CC1 | 0.9 µM | > 10 µM |  |
| N#Cc1cccc(NC(=O)Nc2ccc(CN3CCC(Cc4ccccc4)CC3)cc2)c1 |  |  | inhibition [3]: 47% |
| CC(C)NC(=O)NCC(CCCN1CCC(O)(c2ccc(Cl)cc2)CC1)(c1ccccc1)c1ccccc1 | 6.1 µM | < 0.78 µM |  |
| O=C(Nc1ccc2c[nH]nc2c1)Nc1ccccc1CN1CCC(Cc2ccccc2)CC1 | 0.45 µM | > 10 µM |  |
| O=C(Nc1ccccc1CN1CCC(Cc2ccccc2)CC1)NC1CCN(Cc2ccccc2)CC1 | 3.9 µM | > 50 µM |  |
| O=C(NCCCCO)NCC(CCCN1CCC(O)(c2ccc(Cl)cc2)CC1)(c1ccccc1)c1ccccc1 | 5.95 µM | 0.24 µM |  |
| O=C(Nc1cc(F)ccc1F)Nc1ccccc1CN1CCC(O)(c2ccc(Cl)cc2)CC1 |  |  | inhibition [3]: 21% |
| O=C(NCC(CCCN1CCC(O)(c2ccc(Cl)cc2)CC1)(c1ccccc1)c1ccccc1)Nc1cc(F)ccc1F | 5.7 µM | 1.34 µM |  |
| c1ccc(CCN2CCC(Cc3ccccc3)CC2)cc1 | 7.1 µM | > 50 µM |  |
| CNC(=O)c1cccc(NC(=O)Nc2cccc(OC)c2)c1CN1CCC(Cc2ccc(F)cc2)CC1 | 0.002 µM |  | IC50 [7]: 0.0042 µM |

| Structure (SMILES) | IC50 [1] | IC50 [8] | further results |
| --- | --- | --- | --- |
| O=C(Nc1ccc(F)cc1F)Nc1ccccc1C(=O)CN1CCC(Cc2ccccc2)CC1 |  |  | inhibition [10]: 35% |
| O=C(NCCCO)Nc1ccccc1CN1CCC(Cc2ccccc2)CC1 | 2.6 µM | > 10 µM |  |
| O=C(Nc1ccc2[nH]ncc2c1)Nc1ccccc1CN1CCC(Cc2ccccc2)CC1 | 0.45 µM | > 10 µM |  |
| COc1cccc(NC(=O)Nc2ccccc2C(O)CN2CCC(Cc3ccccc3)CC2)c1 (centres undefined) | 0.081 µM | > 10 µM |  |
| O=C(NCC(CCCN1CCC(O)(c2ccc(Cl)cc2)CC1)(c1ccccc1)c1ccccc1)Nc1ccccc1 | 9.8 µM | < 0.78 µM |  |
| COc1ccc(NC(=O)Nc2ccccc2CN2CCC(Cc3ccccc3)CC2)cc1 | 0.75 µM | > 10 µM |  |
| O=C(NCC(CCCN1CCC(O)(c2ccc(Cl)cc2)CC1)(c1ccccc1)c1ccccc1)Nc1cccc(C(F)(F)F)c1 | 19.3 µM | 1.41 µM |  |
| O=C(NCC(CCCN1CCC(O)(c2ccc(Cl)cc2)CC1)(c1ccccc1)c1ccccc1)NC1CCN(Cc2ccccc2)CC1 | 1.62 µM | 0.31 µM |  |
| N#Cc1cccc(NC(=O)Nc2ccccc2C(O)CN2CCC(Cc3ccccc3)CC2)c1 (centres undefined) | 0.049 µM | > 10 µM |  |
| COC(=O)c1cccc(NC(=O)Nc2cccc(C(C)=O)c2)c1CN1CCC(Cc2ccc(F)cc2)CC1 | 0.008 µM |  | IC50 [2]: 0.076 µM; IC50 [7]: 0.0082 µM |
| NCC(CCCN1CCC(O)(c2ccc(Cl)cc2)CC1)(c1ccccc1)c1ccccc1 | 12 µM | 0.76 µM |  |
| O=C(NCCCO)NCC(CCCN1CCC(O)(c2ccc(Cl)cc2)CC1)(c1ccccc1)c1ccccc1 | 2.35 µM | 0.031 µM |  |
| CNC(=O)c1cccc(NC(=O)Nc2ccccc2)c1CN1CCC(Cc2ccc(F)cc2)CC1 | 0.002 µM |  | IC50 [7]: 0.0043 µM |
| CNC(=O)NCC(CCCN1CCC(O)(c2ccc(Cl)cc2)CC1)(c1ccccc1)c1ccccc1 | 8.3 µM | < 0.78 µM |  |
| O=C(NCC(CCCN1CCC(O)(c2ccc(Cl)cc2)CC1)(c1ccccc1)c1ccccc1)Nc1ccc(C(F)(F)F)cc1 | 5.2 µM | 0.89 µM |  |
| O=C(Nc1cc(F)ccc1F)Nc1ccccc1CN1CCC(Cc2ccccc2)CC1 | 1.75 µM | > 50 µM |  |
| COc1ccc(NC(=O)NCC(CCCN2CCC(O)(c3ccc(Cl)cc3)CC2)(c2ccccc2)c2ccccc2)cc1 | 7.6 µM | 0.78 µM |  |
| N#Cc1cccc(NC(=O)Nc2ccccc2CN2CCC(Cc3ccccc3)CC2)c1 | 0.75 µM | > 10 µM |  |
| O=C(Nc1cc(F)ccc1F)Nc1ccccc1C(O)CN1CCC(Cc2ccccc2)CC1 (centres undefined) | 0.41 µM | > 10 µM |  |
| CC(=O)c1cccc(NC(=O)Nc2cccc(C(N)=O)c2CN2CCC(Cc3ccc(F)cc3)CC2)c1 | 0.002 µM |  | IC50 [2]: 0.046 µM; IC50 [7]: 0.0059 µM |
| O=C(NCC(CCCN1CCC(O)(c2ccc(Cl)cc2)CC1)(c1ccccc1)c1ccccc1)Nc1ccncc1 | 3.5 µM | 0.167 µM |  |
| CNC(=O)c1ccc(NC(=O)Nc2cccc(C(C)=O)c2)c(CN2CCC(Cc3ccc(F)cc3)CC2)c1 | 0.008 µM |  | IC50 [7]: 0.0118 µM |
| CNC(=O)c1cccc(NC(=O)Nc2cccc(C#N)c2)c1CN1CCC(Cc2ccc(F)cc2)CC1 | 0.001 µM |  | IC50 [7]: 0.0053 µM |
| c1ccc(CCCCN2CCC(Cc3ccccc3)CC2)cc1 | 3.8 µM | > 50 µM |  |
